# Test results taken from ChEMBL document CHEMBL6153131, “Rational Design and Optimization of a Potent IDO1 Proteolysis Targeting Chimera (PROTAC)” (J Med Chem, 2025).
# Activity calls are given as the source filed them. The rule behind the calls is not given here.
# What was measured:
# [1] = target: T1, Protein cereblon/Indoleamine 2,3-dioxygenase 1 (Homo sapiens, UniProt P14902+Q96SW2); assay: (§1) PROTAC activity at CRBN/N-terminal HiBiT-tagged IDO1 (unknown origin) transfected in human U87 cells assessed as induction of IDO1 degradation pretreated with IFN-gamma for 24 hrs followed by compound addition and measured after 24 hrs by Nano-Glo HiBiT assay; type: cell-based
# Outline: (§2)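 U87 cells carrying HiBiT knocked in by CRISPR/Cas9 at the IDO1 N-terminus, treated for 24 h. Degradation read as loss of luminescence. DC50 fitted from the lowest concentration up to maximal degradation, excluding hook-effect points; triplicate mean ± SD.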
# Target sequence in this assay (P14902 whole entry): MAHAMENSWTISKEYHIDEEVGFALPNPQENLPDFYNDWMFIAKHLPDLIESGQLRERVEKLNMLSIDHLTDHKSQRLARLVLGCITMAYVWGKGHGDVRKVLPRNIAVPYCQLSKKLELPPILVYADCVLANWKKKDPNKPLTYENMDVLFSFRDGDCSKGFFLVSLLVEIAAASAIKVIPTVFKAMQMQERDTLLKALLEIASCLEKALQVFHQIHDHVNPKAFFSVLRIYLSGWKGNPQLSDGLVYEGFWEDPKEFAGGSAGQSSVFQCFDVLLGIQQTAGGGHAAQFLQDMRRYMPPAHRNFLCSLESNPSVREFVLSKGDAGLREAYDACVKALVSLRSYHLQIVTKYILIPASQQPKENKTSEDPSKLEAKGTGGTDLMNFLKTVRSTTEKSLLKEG
# Target sequence in this assay (Q96SW2 whole entry): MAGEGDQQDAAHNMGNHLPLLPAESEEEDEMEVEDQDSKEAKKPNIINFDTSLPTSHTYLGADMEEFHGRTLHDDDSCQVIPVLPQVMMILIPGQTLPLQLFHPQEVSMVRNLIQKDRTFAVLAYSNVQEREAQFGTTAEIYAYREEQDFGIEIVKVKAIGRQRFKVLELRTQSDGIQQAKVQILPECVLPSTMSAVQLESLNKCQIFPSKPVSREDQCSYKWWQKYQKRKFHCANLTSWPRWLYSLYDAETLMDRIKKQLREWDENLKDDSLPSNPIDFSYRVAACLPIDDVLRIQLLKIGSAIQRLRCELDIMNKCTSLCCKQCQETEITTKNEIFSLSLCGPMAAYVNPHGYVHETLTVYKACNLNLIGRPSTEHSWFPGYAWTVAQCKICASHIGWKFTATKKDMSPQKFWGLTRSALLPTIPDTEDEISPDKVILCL
# [2] = target: T1, Protein cereblon/Indoleamine 2,3-dioxygenase 1; assay: as §1, with “degradation by measuring maximum efficacy” for “degradation”, “assay relative to control” for “assay”; type: cell-based; outline: as §2
# Target sequence in this assay (P14902 whole entry, looked up): as the sequence (P14902 whole entry) above
# Target sequence in this assay (Q96SW2 whole entry, looked up): as the sequence (Q96SW2 whole entry) above
# Kelly [3] = assay: Downregulation of EPHX2 protein level in human Kelly cells at 1 uM incubated for 24 hrs by proteomics analysis; type: functional, cell-based
# [4] = target: T1, Protein cereblon/Indoleamine 2,3-dioxygenase 1; assay: PROTAC activity at CRBN/IDO1 in human U87 cells assessed as induction of IDO1 degradation by measuring maximum efficacy at 300 nM pretreated with IFN-gamma for 24 hrs followed by compound addition and measured after 24 hrs by Western blotting analysis relative to control; type: cell-based
# Outline: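 IDO1 in U87 cells induced with 50 ng/mL human IFN-γ, then compound given across an extended dose range for 24 h. IDO1 and GAPDH read by Western blot; IDO1 levels normalized to untreated; DC50 from n = 3 independent experiments.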
# Target sequence in this assay (P14902 whole entry, looked up): as the sequence (P14902 whole entry) above
# Target sequence in this assay (Q96SW2 whole entry, looked up): as the sequence (Q96SW2 whole entry) above
# [5] = target: T1, Protein cereblon/Indoleamine 2,3-dioxygenase 1; assay: PROTAC activity at CRBN/IDO1 in human U87 cells assessed as induction of IDO1 degradation by measuring remaining activity at 0.01 uM pretreated with IFN-gamma for 24 hrs followed by compound addition and measured after 24 hrs by Western blotting analysis (reference value: 100%); type: cell-based
# Outline: (§3)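 U87 cells given an extended dose range of PROTAC for 24 h, then Western blot for IDO1. IFNγ-induced IDO1 levels normalised to untreated samples. n = 3 independent experiments; mean ± SEM.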
# Target sequence in this assay (P14902 whole entry, looked up): as the sequence (P14902 whole entry) above
# Target sequence in this assay (Q96SW2 whole entry, looked up): as the sequence (Q96SW2 whole entry) above
# Kelly [6] = assay: Downregulation of CDK8 protein level in human Kelly cells at 1 uM incubated for 24 hrs by proteomics analysis; type: functional, cell-based
# [7] = target: T1, Protein cereblon/Indoleamine 2,3-dioxygenase 1; assay: PROTAC activity at CRBN/IDO1 in human U87 cells assessed as induction of IDO1 degradation by measuring remaining activity at 3 uM pretreated with IFN-gamma for 24 hrs followed by compound addition and measured after 24 hrs by Western blotting analysis (reference value: 100%); type: cell-based; outline: as §3
# Target sequence in this assay (P14902 whole entry, looked up): as the sequence (P14902 whole entry) above
# Target sequence in this assay (Q96SW2 whole entry, looked up): as the sequence (Q96SW2 whole entry) above
# [8] = target: T1, Protein cereblon/Indoleamine 2,3-dioxygenase 1; assay: PROTAC activity at CRBN/IDO1 in human U87 cells assessed as induction of IDO1 degradation by measuring remaining activity at 0.001 uM pretreated with IFN-gamma for 24 hrs followed by compound addition and measured after 24 hrs by Western blotting analysis (reference value: 100%); type: cell-based; outline: as §3
# Target sequence in this assay (P14902 whole entry, looked up): as the sequence (P14902 whole entry) above
# Target sequence in this assay (Q96SW2 whole entry, looked up): as the sequence (Q96SW2 whole entry) above
# [9] = target: T1, Protein cereblon/Indoleamine 2,3-dioxygenase 1; assay: PROTAC activity at CRBN/IDO1 in human U87 cells assessed as induction of IDO1 degradation by measuring remaining activity at 0.1 uM pretreated with IFN-gamma for 24 hrs followed by compound addition and measured after 24 hrs by Western blotting analysis (reference value: 100%); type: cell-based; outline: as §3
# Target sequence in this assay (P14902 whole entry, looked up): as the sequence (P14902 whole entry) above
# Target sequence in this assay (Q96SW2 whole entry, looked up): as the sequence (Q96SW2 whole entry) above
# [10] = target: T1, Protein cereblon/Indoleamine 2,3-dioxygenase 1; assay: Binding affinity to CRBN/6His-tagged recombinant IDO1 (unknown origin) assessed as ternary complex formation by measuring half life by Biolayer Interferometry assay; type: protein assay
# [11] = target: T1, Protein cereblon/Indoleamine 2,3-dioxygenase 1; assay: PROTAC activity at CRBN/IDO1 in human U87 cells assessed as induction of IDO1 degradation by measuring remaining activity at 0.3 uM pretreated with IFN-gamma for 24 hrs followed by compound addition and measured after 24 hrs by Western blotting analysis (reference value: 100%); type: cell-based; outline: as §3
# Kelly [12] = assay: Downregulation of ADO protein level in human Kelly cells at 1 uM incubated for 24 hrs by proteomics analysis; type: functional, cell-based
# [13] = target: T1, Protein cereblon/Indoleamine 2,3-dioxygenase 1; assay: PROTAC activity at CRBN/IDO1 in human U87 cells assessed as induction of IDO1 degradation by measuring remaining activity at 0.003 uM incubated for 24 hrs by Western blotting analysis (reference value: 100%); type: cell-based
# [14] = target: T1, Protein cereblon/Indoleamine 2,3-dioxygenase 1; assay: PROTAC activity at CRBN/IDO1 in human U87 cells assessed as induction of IDO1 degradation by measuring remaining activity at 1 uM pretreated with IFN-gamma for 24 hrs followed by compound addition and measured after 24 hrs by Western blotting analysis (reference value: 100%); type: cell-based; outline: as §3
# [15] = target: T1, Protein cereblon/Indoleamine 2,3-dioxygenase 1; assay: PROTAC activity at CRBN/IDO1 in human U87 cells assessed as induction of IDO1 degradation by measuring remaining activity at 0.03 uM pretreated with IFN-gamma for 24 hrs followed by compound addition and measured after 24 hrs by Western blotting analysis (reference value: 100%); type: cell-based; outline: as §3
# U-87MG ATCC [16] = assay: Inhibition of kynurenine production in human U87 cells […] and measured after 24 hrs by Ehrlich's reagent based analysis; type: functional, cell-based; details: dose 0.001-10 µM
# Outline: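 U87 cells plated, then 24 h later given compound with 50 ng/mL IFN-γ for a total of 24 h. Supernatant kynurenine measured with Ehrlich's reagent; cells without IFN-γ as control; mean ± SEM, Tukey's test.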
# [17] = target: T1, Protein cereblon/Indoleamine 2,3-dioxygenase 1; assay: PROTAC activity at CRBN/IDO1 in human U87 cells assessed as induction of IDO1 degradation by measuring remaining activity at 10 uM pretreated with IFN-gamma for 24 hrs followed by compound addition and measured after 24 hrs by Western blotting analysis (reference value: 100%); type: cell-based; outline: as §3
# Kelly [18] = assay: Downregulation of SALL4 protein level in human Kelly cells at 1 uM incubated for 24 hrs by proteomics analysis; type: functional, cell-based
# [19] = target: Indoleamine 2,3-dioxygenase 1 (Homo sapiens) (UniProt P14902); assay: Binding affinity to 6His-tagged recombinant IDO1 (unknown origin) assessed as binary complex formation by measuring half life by Biolayer Interferometry assay
# Sequence of Indoleamine 2,3-dioxygenase 1 (Homo sapiens) (P14902 whole entry, looked up): as the sequence (P14902 whole entry) above
# U-87MG ATCC [20] = assay: Inhibition of kynurenine production in human U87 cells at 25 nM pretreated with IFN-gamma for 24 hrs followed by compound addition and measured after 24 hrs by Ehrlich's reagent based analysis; type: functional, cell-based
SMILES,DC50 [1] [µM],Emax [2] [%],other results
C[C@@H](C(=O)Nc1ccc(Cl)c(OC2CCN(C(=O)CN3CCC(N4CCN(c5ccc6c(c5)C(=O)N(C5CCC(=O)NC5=O)C6=O)CC4)CC3)CC2)c1)[C@H]1CC[C@@H](c2ccnc3ccc(F)cc32)CC1 (stereo not given in full),0.007,51,
C[C@@H](C(=O)Nc1ccc(OC2CCN(C(=O)CCOCCN3CCN(c4ccc5c(c4)C(=O)N(C4CCC(=O)NC4=O)C5=O)CC3)CC2)cc1)[C@H]1CC[C@@H](c2ccnc3ccc(F)cc32)CC1 (stereo not given in full),> 10,< 10,
C[C@@H](C(=O)Nc1ccc(OC2CCN(C(=O)CN3CCC(N4CCN(c5ccc6c(c5)C(=O)N(C5CCC(=O)NC5=O)C6=O)CC4)CC3)CC2)cc1)[C@H]1CC[C@@H](c2ccnc3ccc(F)cc32)CC1 (stereo not given in full),0.034,21,
C[C@@H](C(=O)Nc1ccc(Cl)c(OC2CCN(C(=O)CCOCCN3CCN(c4ccc5c(c4)C(=O)N(C4CCC(=O)NC4=O)C5=O)CC3)CC2)c1)[C@H]1CC[C@@H](c2ccnc3ccc(F)cc32)CC1 (stereo not given in full),> 10,< 10,
C[C@@H](C(=O)Nc1ccc(Cl)c(OC2CCN(C(=O)CCOCCN3CCN(c4cccc5c4C(=O)N(C4CCC(=O)NC4=O)C5=O)CC3)CC2)c1)[C@H]1CC[C@@H](c2ccnc3ccc(F)cc32)CC1 (stereo not given in full),> 10,< 10,
C[C@@H](C(=O)Nc1ccc(Cl)c(OC2CCN(C(=O)CN3CCC(CN4CCN(c5cccc6c5C(=O)N(C5CCC(=O)NC5=O)C6=O)CC4)CC3)CC2)c1)[C@H]1CC[C@@H](c2ccnc3ccc(F)cc32)CC1 (stereo not given in full),> 10,< 10,
C[C@@H](C(=O)Nc1cccc(OC2CCN(C(=O)CN3CCN(c4ccc5c(c4)C(=O)N(C4CCC(=O)NC4=O)C5=O)CC3)CC2)c1)[C@H]1CC[C@@H](c2ccnc3ccc(F)cc32)CC1 (stereo not given in full),> 10,< 10,
C[C@@H](C(=O)Nc1cccc(OC2CCN(C(=O)CCN3CCN(c4ccc5c(c4)C(=O)N(C4CCC(=O)NC4=O)C5=O)CC3)CC2)c1)[C@H]1CC[C@@H](c2ccnc3ccc(F)cc32)CC1 (stereo not given in full),> 10,< 10,
C[C@@H](C(=O)Nc1ccc(OC2CCN(C(=O)CN3CCC(CN4CCN(c5ccc6c(c5)C(=O)N(C5CCC(=O)NC5=O)C6=O)CC4)CC3)CC2)cc1)[C@H]1CC[C@@H](c2ccnc3ccc(F)cc32)CC1 (stereo not given in full),0.34,26,
C[C@@H](C(=O)Nc1ccc(Cl)c(OC2CCN(C(=O)CCOCCOCCNc3cccc4c3C(=O)N(C3CCC(=O)NC3=O)C4=O)CC2)c1)[C@H]1CC[C@@H](c2ccnc3ccc(F)cc32)CC1 (stereo not given in full),> 10,< 10,
C[C@@H](C(=O)Nc1cccc(OC2CCN(C(=O)CN3CCC(CN4CCN(c5ccc6c(c5)C(=O)N(C5CCC(=O)NC5=O)C6=O)CC4)CC3)CC2)c1)[C@H]1CC[C@@H](c2ccnc3ccc(F)cc32)CC1 (stereo not given in full),0.02,67,Activity (Kelly [3]): Active; Emax [4]: 68%; Activity [5]: 84%; Activity (Kelly [6]): Active; Activity [7]: 57%; Activity [8]: 93%; Activity [9]: 47%; T1/2 [10]: 4.27 min; Activity [11]: 32%; Activity (Kelly [12]): Active; Activity [13]: 88%; Activity [14]: 37%; Activity [15]: 71%; inhibition (U-87MG ATCC [16]): Dose-dependent-effect; Activity [17]: 93%; Activity (Kelly [18]): Active; T1/2 [19]: 0.883 min
C[C@@H](C(=O)Nc1ccc(Cl)cc1)[C@H]1CC[C@@H](c2ccnc3ccc(F)cc32)CC1,,,inhibition (U-87MG ATCC [20]): Active
C[C@@H](C(=O)Nc1ccc(OC2CCN(C(=O)CN3CCC(CN4CCN(c5cccc6c5C(=O)N(C5CCC(=O)NC5=O)C6=O)CC4)CC3)CC2)cc1)[C@H]1CC[C@@H](c2ccnc3ccc(F)cc32)CC1 (stereo not given in full),> 10,< 10,
C[C@@H](C(=O)Nc1ccc(OC2CCN(C(=O)CCOCCN3CCN(c4cccc5c4C(=O)N(C4CCC(=O)NC4=O)C5=O)CC3)CC2)cc1)[C@H]1CC[C@@H](c2ccnc3ccc(F)cc32)CC1 (stereo not given in full),> 10,< 10,
C[C@@H](C(=O)Nc1ccc(Cl)c(OC2CCN(C(=O)CN3CCC(CN4CCN(c5ccc6c(c5)C(=O)N(C5CCC(=O)NC5=O)C6=O)CC4)CC3)CC2)c1)[C@H]1CC[C@@H](c2ccnc3ccc(F)cc32)CC1 (stereo not given in full),0.008,48,
C[C@@H](C(=O)Nc1ccc(OC2CCN(C(=O)CCOCCOCCNc3ccc4c(c3)C(=O)N(C3CCC(=O)NC3=O)C4=O)CC2)cc1)[C@H]1CC[C@@H](c2ccnc3ccc(F)cc32)CC1 (stereo not given in full),> 10,< 10,
C[C@@H](C(=O)Nc1ccc(Cl)c(OC2CCN(C(=O)CCOCCOCCNc3ccc4c(c3)C(=O)N(C3CCC(=O)NC3=O)C4=O)CC2)c1)[C@H]1CC[C@@H](c2ccnc3ccc(F)cc32)CC1 (stereo not given in full),> 10,< 10,
